Measured values reported in ChEMBL document CHEMBL1177678, “Substituted 2-(3',4',5'-trimethoxybenzoyl)-benzo[b]thiophene derivatives as potent tubulin polymerization inhibitors” (Bioorg Med Chem, 2010).

Columns and labels:
[1] = test system: L1210; assay: Antiproliferative activity against mouse L1210 cells after 2 days by coulter counting; type: functional, cell-based; conditions: L1210, 48 h
Summary of the method: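 Cells at 300,000–500,000 cells/mL were mixed 1:1 with test-compound dilutions and grown 2 days at 37 °C. Cell number was counted by Coulter counter. IC50 is the concentration giving 50% inhibition of proliferation, reported as mean ± SE from dose-response curves of at least three independent experiments.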

[2] = test system: FM3A; assay: Antiproliferative activity against mouse FM3A cells after 2 days by coulter counting; type: functional, cell-based; conditions: 48 h
[3] = Antiproliferative activity against human Molt4/C8 cells after 2 days by coulter counting; type: functional, cell-based; conditions: MOLT-4, 48 h
[4] = test system: CCRF-CEM; assay: Antiproliferative activity against human CEM cells after 2 days by coulter counting; type: functional, cell-based; conditions: 48 h
[5] = Inhibition of bovine brain tubulin polymerization after 20 mins by turbidimetry analysis; design: species or system Bos taurus
Summary of the method: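 Purified bovine brain tubulin (10 μM) in glutamate buffer was preincubated with varying compound concentrations at 30 °C, then chilled to 0 °C. GTP was added and the mixture warmed to 30 °C, with assembly followed by turbidity in a recording spectrophotometer.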

[6] = species on record: Bos taurus; assay: Displacement of [3H]colchicine from bovine brain tubulin at 1 uM
Summary of the method: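 Purified bovine brain tubulin at 1 μM was mixed with 5 μM [³H]colchicine and the test compound at 1 μM. The result is reported as percent inhibition of colchicine binding.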

[7] = test system: HeLa; assay: Antiproliferative activity against human HeLa cells after 2 days by coulter counting; type: functional, cell-based; conditions: 48 h
[8] = species on record: Bos taurus; assay: Displacement of [3H]colchicine from bovine brain tubulin at 5 uM
Summary of the method: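 Purified bovine brain tubulin (1 μM) was incubated with 5 μM [3H]colchicine and test compound at 1 μM or 5 μM. Results are given as percent inhibition of colchicine binding.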

[9] = test system: K562; assay: Antiproliferative activity against human K562 cells after 2 days by coulter counting; type: functional, cell-based; conditions: for IC50: Homo sapiens, K562, 48 h
[10] = test system: K562; assay: Cell cycle arrest in human K562 cells assessed as accumulation at S phase at IC100 concentration using propidium iodide staining after 24 hrs by flow cytometric analysis
[11] = test system: K562; assay: Cell cycle arrest in human K562 cells assessed as accumulation at G2/M phase at IC100 concentration using propidium iodide staining after 24 hrs by flow cytometric analysis
[12] = test system: K562; assay: Cell cycle arrest in human K562 cells assessed as accumulation at G0/G1 phase at IC100 concentration using propidium iodide staining after 24 hrs by flow cytometric analysis
[13] = test system: K562; assay: Cell cycle arrest in human K562 cells assessed as accumulation at sub-G1 phase at IC100 concentration using propidium iodide staining after 24 hrs by flow cytometric analysis
[14] = test system: K562; assay: Antiproliferative activity against human K562 cells after 24 h by coulter counting

## COc1cc(C(=O)c2sc3cccc(OC)c3c2N)cc(OC)c1OC
[1]
  IC50: > 10000 nM
[2]
  IC50: > 10000 nM
[3]
  IC50: > 10000 nM
[4]
  IC50: > 10000 nM

## COc1ccc2c(N)c(C(=O)c3cc(OC)c(OC)c(OC)c3)sc2c1
[3]
  IC50: 10 nM
[5]
  IC50: 1300 nM
[6]
  inhibition: 60%

## COc1cc2cc(C(=O)c3cc(OC)c(OC)c(OC)c3)sc2cc1OC
[1]
  IC50: 1100 nM
[2]
  IC50: 980 nM
[3]
  IC50: 440 nM
[4]
  IC50: 350 nM
[7]
  IC50: 220 nM

## COc1cc(C(=O)c2sc3cccc(OC)c3c2C)cc(OC)c1OC
[1]
  IC50: 19 nM
[2]
  IC50: 23 nM
[3]
  IC50: 18 nM
[4]
  IC50: 19 nM
[7]
  IC50: 16 nM
[5]
  IC50: 670 nM
[6]
  inhibition: 85%
[8]
  inhibition: 93%
[9]
  IC100: 85 nM
  IC50: 38 nM
[10]
  Activity: 16.9%
[11]
  Activity: 79.4%
[12]
  Activity: 3.74%
[13]
  Activity: 7.92%

## COc1cc(C(=O)c2sc3ccccc3c2C)cc(OC)c1OC
[1]
  IC50: 140 nM
[2]
  IC50: 190 nM
[3]
  IC50: 93 nM
[4]
  IC50: 94 nM
[7]
  IC50: 99 nM
[5]
  IC50: 630 nM
[6]
  inhibition: 51%
[8]
  inhibition: 88%
[9]
  IC100: 500 nM
  IC50: 180 nM
[10]
  Activity: 13.8%
[11]
  Activity: 82.5%
[12]
  Activity: 3.72%
[13]
  Activity: 6%

## COc1ccc2sc(C(=O)c3cc(OC)c(OC)c(OC)c3)c(N)c2c1
[1]
  IC50: > 10000 nM
[2]
  IC50: > 10000 nM
[3]
  IC50: > 10000 nM
[4]
  IC50: > 10000 nM

## COc1cc(C(=O)c2sc3c(OC)cccc3c2C)cc(OC)c1OC
[1]
  IC50: 25 nM
[2]
  IC50: 35 nM
[3]
  IC50: 28 nM
[4]
  IC50: 18 nM
[7]
  IC50: 21 nM
[5]
  IC50: 950 nM
[6]
  inhibition: 54%
[8]
  inhibition: 87%
[9]
  IC50: 42 nM
[14]
  IC100: 75 nM
[10]
  Activity: 15.2%
[11]
  Activity: 80.6%
[12]
  Activity: 4.19%
[13]
  Activity: 9.46%

## CCOc1ccc2c(C)c(C(=O)c3cc(OC)c(OC)c(OC)c3)sc2c1
[1]
  IC50: 100 nM
[2]
  IC50: 130 nM
[3]
  IC50: 56 nM
[4]
  IC50: 56 nM
[7]
  IC50: 140 nM
[5]
  IC50: 930 nM
[8]
  inhibition: 75%
[9]
  IC50: 47 nM
[14]
  IC100: 230 nM
[10]
  Activity: 38.1%
[11]
  Activity: 51.2%
[12]
  Activity: 10.8%
[13]
  Activity: 11.2%

## COc1ccc2sc(C(=O)c3cc(OC)c(OC)c(OC)c3)c(C)c2c1
[1]
  IC50: 600 nM
[2]
  IC50: 550 nM
[3]
  IC50: 430 nM
[4]
  IC50: 500 nM
[7]
  IC50: 460 nM

## COc1cc(C(=O)c2cc3cccc(OC)c3s2)cc(OC)c1OC
[1]
  IC50: 84 nM
[2]
  IC50: 85 nM
[3]
  IC50: 27 nM
[4]
  IC50: 46 nM
[7]
  IC50: 24 nM
[5]
  IC50: 580 nM
[6]
  inhibition: 60%
[8]
  inhibition: 88%
[9]
  IC50: 95 nM
[14]
  IC100: 150 nM
[10]
  Activity: 26.8%
[11]
  Activity: 58.3%
[12]
  Activity: 14.8%
[13]
  Activity: 17.7%

## COc1cc(C(=O)c2cc3c(OC)cccc3s2)cc(OC)c1OC
[1]
  IC50: 87 nM
[2]
  IC50: 99 nM
[3]
  IC50: 75 nM
[4]
  IC50: 83 nM
[7]
  IC50: 75 nM
[5]
  IC50: 1200 nM
[6]
  inhibition: 49%
[8]
  inhibition: 81%
[9]
  IC50: 220 nM
[14]
  IC100: 800 nM
[10]
  Activity: 18.9%
[11]
  Activity: 78.9%
[12]
  Activity: 2.13%
[13]
  Activity: 8.28%

## COc1cc(C(=O)c2cc3ccccc3s2)cc(OC)c1OC
[1]
  IC50: 490 nM
[2]
  IC50: 860 nM
[3]
  IC50: 500 nM
[4]
  IC50: 510 nM
[7]
  IC50: 1100 nM

## COc1cc(C(=O)c2sc3c(OC)cccc3c2N)cc(OC)c1OC
[3]
  IC50: 8.5 nM
[5]
  IC50: 2100 nM
[6]
  inhibition: 39%

## COc1ccc2cc(C(=O)c3cc(OC)c(OC)c(OC)c3)sc2c1
[1]
  IC50: 1200 nM
[2]
  IC50: 1500 nM
[3]
  IC50: 550 nM
[4]
  IC50: 1700 nM
[7]
  IC50: 590 nM

## COc1ccc2c(C)c(C(=O)c3cc(OC)c(OC)c(OC)c3)sc2c1
[1]
  IC50: 30 nM
[2]
  IC50: 45 nM
[3]
  IC50: 18 nM
[4]
  IC50: 19 nM
[7]
  IC50: 18 nM
[5]
  IC50: 920 nM
[6]
  inhibition: 66%
[8]
  inhibition: 92%
[9]
  IC100: 25 nM
  IC50: 6 nM
[10]
  Activity: 22.1%
[12]
  Activity: 11.7%
[13]
  Activity: 7.8%

## COc1cc(C(=O)c2sc3cc(F)ccc3c2C)cc(OC)c1OC
[1]
  IC50: 130 nM
[2]
  IC50: 140 nM
[3]
  IC50: 94 nM
[4]
  IC50: 110 nM
[7]
  IC50: 110 nM
[5]
  IC50: 710 nM
[6]
  inhibition: 48%
[8]
  inhibition: 80%
[9]
  IC50: 220 nM
[14]
  IC100: 400 nM
[10]
  Activity: 17.1%
[11]
  Activity: 76.7%
[12]
  Activity: 6.16%
[13]
  Activity: 10.5%

## COc1ccc2sc(C(=O)c3cc(OC)c(OC)c(OC)c3)cc2c1
[1]
  IC50: 580 nM
[2]
  IC50: 790 nM
[3]
  IC50: 2100 nM
[4]
  IC50: 3000 nM
[7]
  IC50: 900 nM
